From ChEMBL document CHEMBL4725347, “Discovery of a Monoiodo Aza-BODIPY Near-Infrared Photosensitizer: in vitro and in vivo Evaluation for Photodynamic Therapy” (J Med Chem, 2020)
Active and inactive are the calls of the source. No cut-off for these calls is given here.

Experiments:
[1] = Photostability of the compound in N,N-dimethylformamide assessed as compound degradation irradiated with 90 mW/cm2 light; assay type: physicochemical
[2] = Absorption property of the compound in chloroform assessed as hypsochromic shift by measuring maximum absorption wavelength by UV-visible spectrophotometric method; assay type: physicochemical
Summary of the method: (§1)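 Electronic absorption spectra recorded by UV-visible spectrophotometry at room temperature. Solvents were chloroform, isopropanol, acetonitrile, DMF, and PBS buffer containing 1% Cremophor EL/1,2-propanediol (10:3, v:v). Chloroform data were referenced to the non-halogenated parent dye.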

[3] = Emission property of the compound in chloroform assessed as maximum emission wavelength by fluorescence spectrophotometric method; assay type: physicochemical
Summary of the method: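 Fluorescence spectrum recorded in chloroform by fluorescence spectrophotometer at room temperature.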

[4] = Absorption property of the compound in acetonitrile assessed as absorption coefficient by UV-visible spectrophotometric method; assay type: physicochemical; summary of the method: as §1
[5] = Absorption property of the compound in N,N-dimethylformamide assessed as absorption coefficient by UV-visible spectrophotometric method; assay type: physicochemical; summary of the method: as §1
[6] = Induction of singlet oxygen generation in isopropanol assessed as relative rate of DPBF degradation to MB at 1 uM irradiated with 90 mW/cm2 halogen light; assay type: functional
Summary of the method: (§2)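 Singlet oxygen generation measured with 1,3-diphenylisobenzofuran (DPBF) as scavenger. The decrease in DPBF absorbance at 411 nm was monitored over time during light irradiation, and the photodegradation rate was calculated.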

[7] = Induction of singlet oxygen generation in N,N-dimethylformamide assessed as relative rate of DPBF degradation to MB at 1 uM irradiated with 90 mW/cm2 halogen light; assay type: functional; summary of the method: as §2
HeLa [8] = test: Phototoxicity against human HeLa cells assessed as reduction in cell viability at 125 nM preincubated for 2 hrs followed by 5.4 to 108 J/cm2 light irradiation and measured after 24 hrs by MTT assay; assay type: functional, cell-based
[9] = Photostability of the compound in isopropanol assessed as compound degradation irradiated with 90 mW/cm2 light; assay type: physicochemical
[10] = Photostability of the compound in PBS containing 1% Cremophor EL/1,2-propanediol (10:3, v:v) system assessed as compound degradation irradiated with 90 mW/cm2 light; assay type: physicochemical; details: buffer
[11] = Stability of the compound in acetonitrile assessed as compound degradation under dark condition; assay type: physicochemical
[12] = Drug uptake in mitochondria of human HeLa cells at 5 uM incubated for 2 hrs under dark condition by mito-tracker green FM dye based laser confocal microscopic analysis; assay type: ADME
Summary of the method: (§3)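 HeLa cells adhered overnight on glass-bottom dishes and were loaded with 5 μM compound in the dark for 2 h. After PBS washes, cells were stained with Mito-Tracker Green FM 250 nM for 30 min, Lyso-Tracker Green 160 nM for 30 min, or ER-Tracker Green 2 μM for 45 min. Confocal imaging: trackers excited at 488 nm, collected 500–560 nm; compound excited at 633 nm, collected 650–740 nm.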

[13] = Drug uptake in lysosomes of human HeLa cells at 5 uM incubated for 2 hrs under dark condition by Lyso tracker green dye based laser confocal microscopic analysis; assay type: ADME, subcellular, Lysosome; summary of the method: as §3
HeLa [14] = test: Induction of apoptosis in human HeLa cells assessed as necrotic cells at 40 nM preincubated for 3 hrs followed by 54 J/cm2 light irradiation and measured after 24 hrs by Annexin-V-FITC/propidium iodide staining based flow cytometry (reference value: 2.8%); assay type: functional
Summary of the method: (§4)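 HeLa cells in six-well plates were exposed to compound for 3 h, irradiated (λ > 590 nm), and incubated 24 h at 37 °C. Cells were then harvested, washed with PBS, and stained with annexin V-FITC/PI for 20 min at room temperature before immediate flow cytometry. Untreated, unirradiated cells served as control.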

HeLa [15] = test: Induction of apoptosis in human HeLa cells assessed as viable cells at 200 nM preincubated for 3 hrs followed by 27 J/cm2 light irradiation and measured after 24 hrs by Annexin-V-FITC/propidium iodide staining based flow cytometry (reference value: 90.74%); assay type: functional; details: light or radiation study, read-out: Activity; summary of the method: as §4
HeLa [16] = test: Induction of apoptosis in human HeLa cells assessed as necrotic cells at 200 nM preincubated for 3 hrs followed by 27 J/cm2 light irradiation and measured after 24 hrs by Annexin-V-FITC/propidium iodide staining based flow cytometry (reference value: 2.8%); assay type: functional; summary of the method: as §4
HeLa [17] = test: Induction of apoptosis in human HeLa cells assessed as early apoptotic cells at 200 nM preincubated for 3 hrs followed by 54 J/cm2 light irradiation and measured after 24 hrs by Annexin-V-FITC/propidium iodide staining based flow cytometry (reference value: 0.54%); assay type: functional; summary of the method: as §4
HeLa [18] = test: Induction of apoptosis in human HeLa cells assessed as late apoptotic cells at 200 nM preincubated for 3 hrs followed by 54 J/cm2 light irradiation and measured after 24 hrs by Annexin-V-FITC/propidium iodide staining based flow cytometry (reference value: 5.92%); assay type: functional; summary of the method: as §4
HeLa [19] = test: Induction of apoptosis in human HeLa cells assessed as necrotic cells at 200 nM preincubated for 3 hrs followed by 54 J/cm2 light irradiation and measured after 24 hrs by Annexin-V-FITC/propidium iodide staining based flow cytometry (reference value: 2.8%); assay type: functional; summary of the method: as §4
HeLa [20] = test: Induction of reactive oxygen species generation in human HeLa cells at 0.004 to 2.5 uM incubated for 3 hrs under dark condition by confocal scanning microscopic analysis; assay type: cell-based; details: dose 0.004-2.5 µM
Summary of the method: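 HeLa cells were exposed to 0.004, 0.02, 0.10, 0.5 or 2.5 μM for 3 h, washed, and loaded with H2DCFDA 10 μM in PBS for 20 min at 37 °C. After washing, cells in PBS were irradiated with 54 J/cm² (λ > 590 nm) or kept dark. Fluorescence was read by confocal microscopy and by plate reader (ex 485/em 538 nm).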

[21] = Drug uptake in Balb/c nu/nu mouse xenografted with human HeLa cells at 2 mg/kg, iv measured up to 3 hrs by fluorescence imaging analysis; assay type: ADME, organism-based; details: in vivo
Summary of the method: (§5)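 Female Balb/c nu/nu mice bore subcutaneous HeLa tumors (5×10^6 cells, right back) and received 2 mg/kg via tail vein. Living mice were imaged under isoflurane at time points (ex 680/em 720 nm, 1 s exposure). At set times mice were euthanized and heart, liver, spleen, lungs, kidneys and tumor imaged ex vivo; ROI quantified, mean ± SD, n = 3.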

[22] = Drug uptake in human HeLa cells xenografted Balb/c nu/nu mouse lung at 2 mg/kg, iv measured within 1 hr by fluorescence imaging analysis; assay type: ADME, organism-based; details: in vivo; summary of the method: as §5
[23] = Drug uptake in human HeLa cells xenografted Balb/c nu/nu mouse spleen at 2 mg/kg, iv measured within 1 hr by fluorescence imaging analysis; assay type: ADME, organism-based; details: in vivo; summary of the method: as §5
[24] = Drug uptake in human HeLa cells xenografted Balb/c nu/nu mouse heart at 2 mg/kg, iv measured after 3 hrs by fluorescence imaging analysis; assay type: ADME, organism-based; details: in vivo; summary of the method: as §5
[25] = Toxicity in human HeLa cells xenografted Balb/c nu/nu mouse assessed as body weight loss at 2 mg/kg, iv pretreated for 15 mins followed by 54 J/cm2 light irradiation for 10 mins and measured for 24 days; assay type: organism-based; details: in vivo, 0.25 h
Summary of the method: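 Female Balb/c nu/nu mice (18-22 g) carried subcutaneous HeLa cells (about 5×10^6, right back) and were treated on day 7 at a tumor volume of 80-100 mm³. Five mice per group received a tail-vein dose; saline controls were also irradiated. Fifteen minutes later the tumor was irradiated once with a 75 W halogen lamp (590 nm cut-on, 90 mW/cm², 10 min), without anaesthesia. Body weight was recorded every other day.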

For `COc1ccc(C2=[N+]3C(=Nc4c(-c5ccccc5)cc(-c5ccc(OC)cc5)n4[B-]3(F)F)C(c3ccccc3)=C2I)cc1`, which Stabilty [1] is on record?
The Stabilty was “Unstable”.

What about the Activity [2] of the same molecule?
The Activity was 678 nm.

And the Activity [3]?
Its Activity is 721 nm.

What about the Activity [4] of the same molecule?
Its Activity is 59300 M⁻¹ cm⁻¹.

And the Activity [5]?
The Activity was 59300 M⁻¹ cm⁻¹.

What about the fold change (FC) [6] of the same molecule?
Its fold change (FC) is 7.3.

And the fold change (FC) [7]?
The fold change (FC) was 1.3.

What about the Activity (HeLa [8]) of the same molecule?
The Activity was “Active”.

What about the Stabilty [9] of the same molecule?
The Stabilty was “Stable”.

And the Stabilty [10]?
The Stabilty was “Stable”.

And the Stabilty [11]?
Its Stabilty is “Unstable”.

What about the Drug uptake [12] of the same molecule?
The Drug uptake was “Active”.

And the Drug uptake [13]?
Its Drug uptake is “Active”.

What about the Activity (HeLa [14]) of the same molecule?
Its Activity is 1.73%.

What about the viability at 0.2 µM (HeLa [15]) of the same molecule?
The viability at 0.2 µM was 42.9%.

What about the Activity (HeLa [16]) of the same molecule?
Its Activity is 21.64%.

What about the Activity (HeLa [17]) of the same molecule?
Its Activity is 81.04%.

What about the Activity (HeLa [18]) of the same molecule?
The Activity was 8.6%.

And the Activity (HeLa [19])?
Its Activity is 2.22%.

And the Activity (HeLa [20])?
The Activity was “Non-Toxic”.

And the Drug uptake [21]?
The Drug uptake was “Active”.

What about the Drug uptake [22] of the same molecule?
Its Drug uptake is “Active”.

What about the Drug uptake [23] of the same molecule?
The Drug uptake was “Active”.

What about the Drug uptake [24] of the same molecule?
The Drug uptake was “Active”.

What about the Activity [25] of the same molecule?
The Activity was “Non-Toxic”.
